Source: the M2OR odorant receptor database

Legend:
Details in all cases: stereoisomer not certain
OR2G2 (Homo sapiens) = molecular target: T1, OR2G2 (Homo sapiens) (UniProt Q8NGZ5)
T1 sequence (whole entry): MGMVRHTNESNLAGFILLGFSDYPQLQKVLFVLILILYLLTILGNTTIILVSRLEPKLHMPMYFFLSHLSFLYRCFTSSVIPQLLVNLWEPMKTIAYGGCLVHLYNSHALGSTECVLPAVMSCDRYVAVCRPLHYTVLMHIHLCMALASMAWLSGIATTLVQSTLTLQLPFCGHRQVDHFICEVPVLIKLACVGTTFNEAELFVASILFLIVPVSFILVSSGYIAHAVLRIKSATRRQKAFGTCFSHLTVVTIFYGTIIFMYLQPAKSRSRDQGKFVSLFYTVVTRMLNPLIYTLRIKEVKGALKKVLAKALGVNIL
Procedure, shortened: (§1)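 Transient luciferase assays in mammalian cell lines were common, though methods varied by source. The values come from published papers and their supplementary material, with extra details from the original authors when needed. Responsive refers to a measured signal the original authors judged statistically different from baseline, and non-responsive (inactive) to the remainder.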

OR2D3 (Homo sapiens) = OR2D3 (Homo sapiens) (UniProt Q8NGH3)
Procedure, shortened: as §1

OR2F1 (Homo sapiens) = OR2F1 (Homo sapiens) (UniProt Q13607)
Procedure, shortened: as §1

OR2F2 (Homo sapiens) = OR2F2 (Homo sapiens) (UniProt O95006)
Procedure, shortened: as §1

OR2G3 (Homo sapiens) = OR2G3 (Homo sapiens) (UniProt Q8NGZ4)
Procedure, shortened: as §1

OR2G6 (Homo sapiens) = OR2G6 (Homo sapiens) (UniProt Q5TZ20)
Procedure, shortened: as §1

OR2D2 S148P I163T M202T = tested on: OR2D2 S148P I163T M202T
Procedure, shortened: as §1

OR2D3 R155W = tested on: OR2D3 R155W
Procedure, shortened: as §1

OR2G2 L167P R236G = tested on: OR2G2 L167P R236G
Procedure, shortened: as §1

OR2G3 I289V = tested on: OR2G3 I289V
Procedure, shortened: as §1

Measured: odorant receptor agonist call;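 note: active if original authors judged signal statistically different from baseline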

Sequence of OR2D3 (Homo sapiens) (Q8NGH3 whole entry): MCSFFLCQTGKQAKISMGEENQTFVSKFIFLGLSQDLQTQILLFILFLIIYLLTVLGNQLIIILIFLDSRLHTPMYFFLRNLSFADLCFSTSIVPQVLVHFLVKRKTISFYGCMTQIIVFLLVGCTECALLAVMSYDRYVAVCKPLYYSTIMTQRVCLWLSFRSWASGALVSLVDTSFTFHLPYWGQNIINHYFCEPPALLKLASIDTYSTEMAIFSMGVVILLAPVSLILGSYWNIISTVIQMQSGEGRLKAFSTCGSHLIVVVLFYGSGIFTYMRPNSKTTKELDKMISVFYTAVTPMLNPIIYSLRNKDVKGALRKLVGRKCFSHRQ
Sequence of OR2F1 (Homo sapiens) (Q13607 whole entry): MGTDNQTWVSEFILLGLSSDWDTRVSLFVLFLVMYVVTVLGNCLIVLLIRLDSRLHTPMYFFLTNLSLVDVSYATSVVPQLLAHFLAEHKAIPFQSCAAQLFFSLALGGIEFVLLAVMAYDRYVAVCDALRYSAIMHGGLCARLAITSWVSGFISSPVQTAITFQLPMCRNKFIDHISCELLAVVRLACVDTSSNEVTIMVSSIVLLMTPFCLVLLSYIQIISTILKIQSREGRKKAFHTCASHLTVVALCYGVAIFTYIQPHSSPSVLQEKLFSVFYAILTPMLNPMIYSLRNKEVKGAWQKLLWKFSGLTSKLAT
Sequence of OR2G6 (Homo sapiens) (Q5TZ20 whole entry): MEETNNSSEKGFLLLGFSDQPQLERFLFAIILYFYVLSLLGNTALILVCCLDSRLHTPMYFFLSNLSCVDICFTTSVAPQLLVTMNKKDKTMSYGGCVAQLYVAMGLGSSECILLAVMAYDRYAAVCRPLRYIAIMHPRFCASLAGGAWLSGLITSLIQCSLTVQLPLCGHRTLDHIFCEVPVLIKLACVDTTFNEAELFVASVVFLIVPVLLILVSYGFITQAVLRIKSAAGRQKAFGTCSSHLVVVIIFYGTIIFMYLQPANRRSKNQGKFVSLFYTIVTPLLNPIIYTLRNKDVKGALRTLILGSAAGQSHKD
Sequence of OR2F2 (Homo sapiens) (O95006 whole entry): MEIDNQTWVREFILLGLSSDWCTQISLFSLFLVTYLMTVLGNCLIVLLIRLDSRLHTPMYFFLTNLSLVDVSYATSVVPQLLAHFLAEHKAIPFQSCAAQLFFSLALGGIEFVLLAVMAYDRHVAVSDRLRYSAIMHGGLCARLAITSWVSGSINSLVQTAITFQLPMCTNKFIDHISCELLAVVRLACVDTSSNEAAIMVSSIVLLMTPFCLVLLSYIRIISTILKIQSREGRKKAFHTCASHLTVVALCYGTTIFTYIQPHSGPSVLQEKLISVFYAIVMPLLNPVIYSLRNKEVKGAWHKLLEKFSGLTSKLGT
Sequence of OR2G3 (Homo sapiens) (Q8NGZ4 whole entry): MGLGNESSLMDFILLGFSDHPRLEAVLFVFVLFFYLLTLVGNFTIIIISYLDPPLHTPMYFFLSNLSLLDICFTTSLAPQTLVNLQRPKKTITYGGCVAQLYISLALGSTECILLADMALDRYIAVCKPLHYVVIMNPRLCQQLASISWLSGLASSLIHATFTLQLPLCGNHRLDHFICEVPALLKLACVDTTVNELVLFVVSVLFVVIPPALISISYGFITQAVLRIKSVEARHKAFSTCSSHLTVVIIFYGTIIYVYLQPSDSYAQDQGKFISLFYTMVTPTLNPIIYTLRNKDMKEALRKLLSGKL
Sequence of OR2D3 R155W (as listed by the source, stated change not applied): as the sequence (Q8NGH3 whole entry) above, with R155W counted along it
Sequence of OR2G3 I289V (as listed by the source, stated change not applied): as the sequence (Q8NGZ4 whole entry) above, with I289V counted along it

C=CCc1ccc(OC)cc1
inactive: OR2G2 (Homo sapiens)

Cc1c([N+](=O)[O-])c(C)c([N+](=O)[O-])c(C(C)(C)C)c1[N+](=O)[O-]
inactive: OR2D3 (Homo sapiens) | OR2F1 (Homo sapiens) | OR2F2 (Homo sapiens) | OR2G2 (Homo sapiens) | OR2G3 (Homo sapiens) | OR2G6 (Homo sapiens)

O=Cc1ccccc1
inactive: OR2G2 (Homo sapiens)

C=CCOC(=O)Cc1ccccc1
inactive: OR2D2 S148P I163T M202T | OR2D3 (Homo sapiens) | OR2D3 R155W | OR2F1 (Homo sapiens) | OR2F2 (Homo sapiens) | OR2G2 (Homo sapiens) | OR2G2 L167P R236G | OR2G3 (Homo sapiens) | OR2G3 I289V | OR2G6 (Homo sapiens)
